Data reported in paper PMC3201796 (Cell host & microbe, 2011).
Values after ≈ are worked out from the molar mass of the structure shown. Where two headings read alike, the source gives them in different places.

Key:
Cytostatic activity [1] = assay type: cell-based; details: human, HEL cells, non-infected
Cytostatic activity [2] = assay type: cell-based; details: human, PHKs, non-infected
HEL cells = test: Cytotoxicity by cell morphology; assay type: cell-based, human
Method in brief: (§1)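 Run in non-infected cultures in parallel with the antiviral assay. Cells exposed to test compound and examined microscopically at day 3. MCC is the lowest concentration giving a detectable change in cell morphology.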

PHKs = test: Cytotoxicity by cell morphology; assay type: cell-based, human; details: non-infected
Method in brief: as §1

[3] = system: HSV-2 (strain NS and RV-124); test: Virus yield reduction assay; assay type: cell-based
Method in brief: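 HEL monolayers infected with HSV-2 clinical isolates NS or RV-124 at two moi for 2 h at 37 °C, then washed and given test compound in duplicate. At 24, 48 and 72 h, virus released by freeze-thaw and titrated by plaque assay on HEL cells.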

HSV-2 [4] = assay type: cell-based; details: for Virus production (TCID50/ml): M/M
HSV-2 [5] = assay type: cell-based; details: day 6, M/M
HSV-2 [6] = test: HSV-2 cytopathicity in primary monocyte/macrophage cultures; assay type: cell-based; details: day 6, M/M
HSV-1KOS = test: Organotypic epithelial raft cultures infected with HSV-1; assay type: cell-based
HSV-2G [7] = test: Organotypic epithelial raft cultures infected with HSV-2; assay type: cell-based
HSV-1F = test: Human tonsillar tissue ex vivo infected with HSV-1; assay type: cell-based
HSV-2G, HSV-2MS = test: Human tonsillar tissue ex vivo infected with HSV-2; assay type: cell-based; details: 66 μg/ml
HSV-2G [8] = test: Tonsillar tissue coinfected with HSV-2G and HIV-1LAI, HSV-2 DNA release; assay type: cell-based; details: 66 μg/ml; coinfected with HIV-1LAI; n=6
Method in brief: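 Human tonsillar tissue blocks sequentially infected with HSV-2 G then HIV-1 LAI; 27 blocks per condition, 9 per well in 3 ml medium. Tenofovir at 66 µg/ml kept throughout culture; untreated donor-matched tissues as control. HSV-2 DNA release into medium measured by quantitative real-time PCR; release pooled from 27 blocks per donor; 6 donors.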

HIV-1LAI = test: Tonsillar tissue coinfected with HSV-2G and HIV-1LAI, p24 release; assay type: cell-based; details: 66 μg/ml
Method in brief: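 Tonsil tissue blocks (~2 mm) kept on collagen sponge at the air–liquid interface; 27 blocks per condition (9 per well). Infected with HSV-2 strain G, then HIV-1 LAI. Test compound added 12 h before infection and replenished at each medium change for the whole culture. p24 in medium over 3-day periods measured by bead-based assay. Six donors; means ± SEM.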

HSV-2G [9] = test: Human cervico-vaginal tissue ex vivo infected with HSV-2G; assay type: cell-based; details: 150 μg/ml
HSV-1 = test: HSV-1-infected athymic nude mice; assay type: in vivo
Method in brief: (§2)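 Female NMRI athymic nude or hairless mice (~20 g, ~4 weeks; groups of five) scarified over ~1 cm² lumbosacral area with HSV-1 KOS (5×10^3 PFU) or HSV-2 G (5×10^2). Test compound 1% in 100% DMSO or CAPRISA 004-type gel, topical twice daily for 5 days from 1-2 h post-infection; same vehicle without drug as placebo. Lesions and mortality recorded over one month; Kaplan-Meier survival, log-rank test.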

HSV-2 [10] = test: HSV-2-infected athymic nude mice; assay type: in vivo
Method in brief: as §2

[11] = MTT viability assay in epithelial TZM-Bl cells; assay type: cell-based, human; details: up to 1,000 μg/ml; data not shown
Method in brief: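 Confluent TZM-Bl epithelial monolayers exposed to a range of test compound concentrations for 3–4 days, then given MTT dye. Viable cells convert it to formazan, measured by optical density.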

HSV-1 and HSV-2 = assay type: cell-based; details: Fibroblast, read-out: EC50 values (inhibition of cytopathicity), range
Method in brief: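 HEL fibroblasts or primary human keratinocytes (from neonatal foreskin) infected at 100 TCID50 per strain and grown 3 days at 37 °C, 5% CO2, with a range of test compound concentrations. CPE scored visually. […] Means of at least two independent experiments, ± SD.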

HIV-1 = details: 1% vaginal gel, 889 women, CAPRISA 004; ref Abdool Karim et al., 2010; cited from earlier work
HSV-2 [12] = details: 1% vaginal gel, CAPRISA 004; ref Cates, 2010; cited from earlier work
[13] = in vivo; cited from earlier work
[14] = 1% gel as in CAPRISA 004, topical
[15] = 1% in DMSO, topical, 5 days from day of infection

SMILES: C[C@H](Cn1cnc2c(N)ncnc21)OCP(=O)(O)O [Tenofovir, (R)-9-[2-(phosphonylmethoxypropyl)adenine]]
- CC50 at 3 days (Cytostatic activity [1]): 547 ± 39 µg/mL (≈ 1900 µM)
- CC50 at 3 days (Cytostatic activity [2]): > 50 µg/mL
- Cell toxicity MCC (minimum cytotoxic concentration) (HEL cells; HEL, non-infected, cell morphology): >400 µg/mL
- cytotoxicity as assessed from HEL cell morphology (HEL cells; highest drug concentrations used (500 μg/ml)): no signs of tenofovir cytotoxicity
- Cell toxicity MCC (minimum cytotoxic concentration) (PHKs): >200 µg/mL
- changes in cell number ([3]; HEL cells, any drug concentration): no changes in cell number
- EC99 (drug concentration that decreases virus titers by two orders of magnitude) ([3]; HSV-2 RV-124 and NS, two moi, 24, 48, 72 h post-infection, PFU reduction): 214 to 390 µg/mL
- Virus production (TCID50/ml) (HSV-2 [4]; 0.04 μg/ml, day 6): 3.2×10^5 TCID50/ml
- Virus production (TCID50/ml) (HSV-2 [4]; 0.2 μg/ml, day 6): 3×10^5 TCID50/ml
- HSV-2 production (HSV-2 [4]; 1 μg/ml or 0.2 μg/ml, no significant protective effect): 2.4 to 3.0 × 10^5 TCID50/ml
- Virus production (TCID50/ml) (HSV-2 [4]; 1 μg/ml, day 6): 2.4×10^5 TCID50/ml
- Virus production (TCID50/ml) (HSV-2 [4]; 5 μg/ml, day 6): 7.2× 10^4 TCID50/ml
- Virus production (TCID50/ml) (HSV-2 [4]; 20 μg/ml, day 6): 1.3×10^4 TCID50/ml
- drop in HSV-2 production (HSV-2 [4]; 20 μg/ml, from 3.7 × 10^5 TCID50/ml in untreated): more than one log10
- Virus production (TCID50/ml) (HSV-2 [4]; 100 μg/ml, day 6): No virus
- Virus production (TCID50/ml) (HSV-2 [4]; 500 μg/ml, day 6 post infection): No virus
- HSV-2 replication in M/M (HSV-2 [4]; 500 and 100 μg/ml): completely suppressed
- Virus production (PFU/ml) (HSV-2 [5]; 0.04 μg/ml): 8.5×10^4 PFU/ml
- Virus production (PFU/ml) (HSV-2 [5]; 0.2 μg/ml): 7.3×10^4 PFU/ml
- Virus production (PFU/ml) (HSV-2 [5]; 1 μg/ml): 6.6×10^4 PFU/ml
- Virus production (PFU/ml) (HSV-2 [5]; 5 μg/ml): 1.9×10^4 PFU/ml
- Virus production (PFU/ml) (HSV-2 [5]; 20 μg/ml): 2.2×10^3 PFU/ml
- Virus production (PFU/ml) (HSV-2 [5]; 100 μg/ml): No virus
- Virus production (PFU/ml) (HSV-2 [5]; 500 μg/ml): No virus
- Cytopathicity (CPE) (%) (HSV-2 [6]; 0.04 μg/ml): 85%
- Cytopathicity (CPE) (%) (HSV-2 [6]; 0.2 μg/ml): 80%
- Cytopathicity (CPE) (%) (HSV-2 [6]; 5 μg/ml): 60%
- Cytopathicity (CPE) (%) (HSV-2 [6]; 20 μg/ml): 5%
- Cytopathicity (CPE) (%) (HSV-2 [6]; 100 μg/ml): None
- Cytopathicity (CPE) (%) (HSV-2 [6]; 500 μg/ml): None
- log10 reduction in virus production (HSV-1KOS; 50 μg/ml): 0.81 log10
- protection of virus-induced cytopathicity (HSV-1KOS; 200 μg/ml): complete CPE protection
- log10 reduction in virus production (HSV-1KOS; 200 μg/ml, 5 days of treatment): 2.6 log10
- activity against HSV-2 in rafts (HSV-2G [7]; 2 μg/ml): inactive
- log10 reduction in virus production (HSV-2G [7]; 50 μg/ml): 1.75 log10
- protection of virus-induced cytopathicity (HSV-2G [7]; 200 μg/ml): complete CPE protection
- log10 reduction in virus production (HSV-2G [7]; 200 μg/ml, 5 days of treatment): 5.4 log10
- protection of raft epithelium (histology) (HSV-2G [7]; 20 and 5 μg/ml): partially protective
- reduction of replication vs donor-matched untreated tissue (HSV-1F; 66 μg/ml, HSV-1F): 99 ± 0.1%
- EC50 (HSV-1F; Human alphaherpesvirus 1, in Homo sapiens, read-out: EC50 for HSV suppression): 7 µg/mL (≈ 24.4 µM)
- reduction of replication vs donor-matched untreated tissue (HSV-2G, HSV-2MS; HSV-2G): 87 ± 12%
- reduction of replication vs donor-matched untreated tissue (HSV-2G, HSV-2MS; HSV-2MS): 91.7 ± 3.2%
- suppression of HSV-2G replication (HSV-2G [8]): 96 ± 1%
- inhibition of HIV-1LAI (HIV-1LAI): inhibited completely
- reduction of HSV-2G replication (averaged over experiments) (HSV-2G [9]): 78 ± 9%
- HSV-2G DNA in culture medium (HSV-2G [9]; untreated 6.6 log10 copies/ml, n=5): 5.5 log10 copies/mL
- appearance of lesions and death vs placebo gel (HSV-1; [14]): delayed the appearance of herpesvirus-related lesions and subsequent death
- morbidity and survival (HSV-1; [15]): statistically significant suppression of morbidity and prolonged the survival
- appearance of lesions and death vs placebo gel (HSV-2 [10]; [14]): delayed the appearance of herpesvirus-related lesions and subsequent death
- morbidity and survival (HSV-2 [10]; [15]): statistically significant suppression of morbidity and prolonged the survival
- MTT dye viability testing [11]: did not show measurable toxicity
- EC50 (HSV-1 and HSV-2): 103 to 193 µg/mL (≈ 359 to 672 µM)
- reduction of HIV-1 sexual transmission (HIV-1): 39%
- reduction of the risk of acquisition of HSV-2 (HSV-2 [12]): 51%
- AUC24hr in cervico-vaginal fluid [13]: 18600 µg·h/mL
- level in cervico-vaginal fluid at 24 hr post drug exposure [13]: ~ 100 μg/ml
